HEK293 NFkB inh = inhibitors of the PMA/ionomycin-induced NF-kB reporter in HEK293 cells | HEK-293 NF-kB luciferase reporter, luminescence | inhibition, % at 3 µM | AID 465 | 0.21% of 62,000 active;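 active = inhibition above the mean of all tested compounds plus 3 SD, cut at about 40% in these data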;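 note: 0% = stimulated DMSO wells and 100% = 10 µM reference inhibitor 5653914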
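Signal: luciferase luminescence; Material: HEK-293 cells with stable firefly luciferase reporter driven by four HIV NF-kB elements; Probe or stimulus: PMA with ionomycin; Replication: tested once; Times: 1 h compound pretreatment, then 16 h stimulation at 37 °C, 5% CO2; Benchmarks: DMSO and 10 µM reference inhibitor; Evaluation: per-plate % inhibition versus controls.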
D1 mod = D1 dopamine receptor (human) allosteric modulation; P21728; HEK293 D1, CRE-luciferase, dopamine EC30 potentiation; actives deviate in either direction; B-score at 10 µM; 5.9% of 58,000 active; AID 641;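 active = luminescence count or its row- and column-corrected plate score outside the 99.7% band of the plate's sample wells, on either side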
mHtt clearance = mutant huntingtin protein clearance | HeLa Exon1htt(103Q)mCFP, aggregate imaging; zero = plate's median compound well | inhibition, % at 1.5 µM | 0.42% of 47,000 active | AID 853;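 active = inhibition of aggregate fluorescence above about 70%, also judged a hit by eye on the cell image, limit read from the data, passing the limit was not always enough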;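 note: cells exposed to compound for three days before fixation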
M1 antagonist = M1 muscarinic receptor (rat) antagonism; CHO-M1 cells, Fluo-4 calcium, ACh EC80 antagonist mode; hits give low values; 3.4% of 64,000 active; AID 628; B-score at 10 µM; P08482;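 active = calcium fluorescence response, raw or row-and-column corrected B-score, differing from the plate sample mean either way at a set confidence level, mostly lower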
Target sequence (P08482 whole entry, looked up): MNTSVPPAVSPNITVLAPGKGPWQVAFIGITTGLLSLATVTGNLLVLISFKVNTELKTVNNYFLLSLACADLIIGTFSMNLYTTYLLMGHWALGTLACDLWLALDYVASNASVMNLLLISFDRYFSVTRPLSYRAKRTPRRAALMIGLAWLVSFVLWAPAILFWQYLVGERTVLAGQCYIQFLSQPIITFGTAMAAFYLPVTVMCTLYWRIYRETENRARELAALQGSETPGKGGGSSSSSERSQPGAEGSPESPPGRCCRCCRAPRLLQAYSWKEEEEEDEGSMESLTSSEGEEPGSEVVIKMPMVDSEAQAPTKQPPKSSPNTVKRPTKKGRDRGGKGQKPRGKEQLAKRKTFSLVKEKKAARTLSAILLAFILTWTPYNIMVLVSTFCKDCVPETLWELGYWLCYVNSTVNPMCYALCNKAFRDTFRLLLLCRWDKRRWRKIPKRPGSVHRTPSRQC
M1 agonist = M1 muscarinic receptor agonism. CHO-M1 cells, Fluo-4 calcium fluorescence, agonist mode; hits give high values. B-score at 10 µM. 3% of 64,000 active;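 active = fluorescence rise, raw or as B-score row- and column-corrected plate score, outside the 99.7% band of its plate's samples, either direction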
Jurkat tox 60K = reduces viability or proliferation of Jurkat cells; Jurkat E6.1 viability, ATP luminescence, 48 h; inhibition, % at 4 µM; 1.2% of 56,000 active; AID 463;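 active = inhibition above the mean inhibition of all tested compounds plus 3 SD, cut at about 28% in these data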
D1 mod confirm = confirmation of human D1 dopamine receptor allosteric modulators | shares compounds with D1 mod | 88% of 2,200 active | HEK293 D1 CRE-luciferase, dopamine EC30 potentiation; hits give high values | luminescence at 10 µM;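 active = luminescence in either of two replicates above the same-plate mean plus 3 SD of the low-dose dopamine control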
D1 ag no DA = D1 (human) signaling in absence of dopamine. 0.8% of 1,900 active. luminescence at 10 µM. HEK293 D1 CRE-luciferase, luminescence, no dopamine; hits give high values. shares compounds with D1 mod. AID 646; in the data active = luminescence above about 3900
Isoprot counter = counter-screen for D1 modulators: isoproterenol response in HEK293 cells. shares compounds with D1 mod. HEK293 D1 CRE-luciferase, isoproterenol EC30 counter-screen; hits give high values. luminescence at 10 µM. 63% of 2,200 active. AID 647;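 active = luminescence in either replicate above plate mean of wells with a partly effective reference agonist dose plus 3 SD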;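 note: isoproterenol raises cAMP through native beta-adrenoceptor Gs so signal bypasses D1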
Numbers without * were called inactive; i = inactive; · = no result shown. This is a sample that favours compounds with a hit; in the whole collection about 9.5% have one here.

SMILES | HEK293 NFkB inh | D1 mod | mHtt clearance | M1 antagonist | M1 agonist | Jurkat tox 60K | D1 mod confirm | D1 ag no DA | Isoprot counter
N#CCCSc1ncnc2c1oc1ccccc12 | 2.5 | 5.4* | i | -1.15 | -0.236 | -4.9 | 14144* | 1812 | 3796*
Cc1cc(C)nc(SCc2nc(N)nc(-c3ccccc3O)n2)n1 | -4.2 | 12.5* | -19.6 | 0.43 | -1.19 | 7.9 | 17172* | 1668 | 4624*
CC1CCN(c2nc(-c3ccccc3)cc(C(F)(F)F)n2)CC1 | 10.9 | 0.617 | · | -0.117 | 1.28 | · | · | · | ·
Cc1cc(C)n2nc3nc(N4CCCC4)nc(-c4ccccc4)c3c2n1 | 10.6 | 4.75* | · | 0.179 | 0.739 | -4.3 | 7140* | 1568 | 3364*
COC(=O)c1ccccc1NC(=O)C1CCCC1 | -0.1 | 6.57* | 39.7 | 0.221 | 1.09 | -7.7 | 9916* | 1688 | 3600*
COCCOC(=O)C1=C(C)NC2=C(C(=O)CC(C)(C)C2)C1c1cc2c(cc1Br)OCO2 (stereo unspecified) | 18.2 | 0.276 | · | 0.183 | 0.0233 | 3.5 | · | · | ·
CCOC(=O)c1c(C)[nH]c(C(=O)Cn2c(=O)c3c(ncn3CC)n(Cc3ccccc3)c2=O)c1C | 5.8 | 13.4* | 50.5 | -0.852 | -0.973 | -1.5 | 20428* | 1684 | 5060*
Cc1ccc(N2CC(c3nc4ccccc4[nH]3)CC2=O)c(C)c1 (stereo unspecified) | 7.1 | 10.9* | · | 0.185 | -0.425 | -3.1 | 6760 | 1648 | 2384
Cc1onc(-c2ccccc2)c1C(=O)Nc1nc2c(s1)CCCC2 | -8.6 | 0.0534 | 22.5 | 0.405 | -0.00843 | 7.5 | · | · | ·
COc1ccc(CN/C(C)=C(/C#N)C(N)=O)cc1OC | 15.0 | 3.48* | -9.2 | -0.948 | -0.114 | -0.5 | 7928* | · | 2684*
COc1ccc(CN2C(=O)c3cccnc3C2Nc2ccc(OC)c(Cl)c2)cc1 (stereo unspecified) | 10.1 | 7.61* | · | 2.03 | -0.453 | 0.6 | 13912* | · | 3308*
O=C(Cc1cccs1)Nc1ccccc1NC(=O)Cc1cccs1 | 10.8 | 4.9* | · | 0.148 | -0.347 | -1.0 | 5744 | 1712 | 2956
CCN(CC)c1ccc(NC(=O)Nc2ccccc2C(F)(F)F)cc1 | · | · | 11.0 | · | · | · | · | · | ·
CCn1c(SCC(=O)OCc2ccccc2)nc2c1c(=O)n(C)c(=O)n2C | 11.3 | 3.95* | 27.6 | -0.597 | -0.154 | 0.5 | 5976 | 1308 | 2740
COc1ccc(CCNS(=O)(=O)c2ccccc2)cc1OC | 11.4 | 4.18* | -31.9 | -0.373 | -0.0557 | 1.4 | 15812* | 2400 | 3432*
CCn1cc(C(=O)Nn2cnnc2)c(=O)c2ccc(C)nc21 | 4.4 | -0.479 | · | 0.579 | -0.0801 | -2.6 | · | · | ·
O=C(OCCCCN1C(=O)c2ccccc2C1=O)c1n[nH]c2ccccc12 | 3.6 | 5.06* | 18.4 | -0.965 | -0.555 | -0.3 | 7836* | 1704 | 3260
COc1ccc(CCNC(=O)c2cc(-c3ccccc3O)n[nH]2)cc1OC | 9.2 | 4.41* | 11.8 | -0.0265 | 0.0352 | -3.9 | 8340* | 1572 | 3492*
O=C(Nc1ccc2c(c1)OCCO2)NC12CC3CC(CC(C3)C1)C2 | -24.9 | · | -6.8 | 0.191 | -0.213 | -6.2 | · | · | ·
CC(=O)Nc1ccc(OCC(O)CN2CCN(c3ccc(Cl)cc3)CC2)cc1 (stereo unspecified) | · | · | -29.3 | · | · | · | · | · | ·
CN(C)CCNC(=O)c1cc2c(=O)n(C)c3ccccc3c2n1C | 2.8 | 1.09 | -28.2 | -0.886 | -0.0564 | -11.3 | · | · | ·
CCOc1ccc(C(=O)OCC(=O)NCc2ccco2)cc1OCC | 3.4 | 7.73* | · | 0.0587 | -0.307 | -3.1 | 12216* | 1596 | 3744*
COc1ccc(-c2cc(-c3cc(F)ccc3O)[nH]n2)cc1OC | -7.0 | 0.593 | -29.6 | -0.0192 | -1.07 | 4.6 | · | · | ·
Cc1ccc(Cl)cc1NC(=O)COC(=O)C12CC3CC(CC(C3)C1)C2 | · | · | 4.5 | · | · | · | · | · | ·
COC(=O)c1ccccc1NC(=O)c1ccc2c(c1)OCCO2 | 6.3 | 3.9* | -6.7 | -0.404 | 0.0583 | 2.3 | 11420* | 1512 | 2824
SMILES | HEK293 NFkB inh | D1 mod | mHtt clearance | M1 antagonist | M1 agonist | Jurkat tox 60K | D1 mod confirm | D1 ag no DA | Isoprot counter
O=C(c1cccs1)N(Cc1ccco1)c1nc(-c2ccc(F)cc2)cs1 | · | · | -24.0 | · | · | · | · | · | ·
COc1ccccc1-c1c(C)c(C)nc(N)c1C#N | 11.9 | · | 8.0 | -0.366 | -0.333 | 4.5 | · | · | ·
O=C1OCCC1Sc1ncnc2sc3c(c12)CCC3 (stereo unspecified) | 16.9 | 5.19* | · | 0.215 | -0.353 | -3.8 | 7272* | 1564 | 2848
CC1=CC(C)(C)Nc2ccc(C)cc21 | 6.3 | 1.05 | 4.1 | 0.459 | 0.215 | 6.3 | · | · | ·
CC(=O)COc1ccc2c3c(c(=O)oc2c1)CCCC3 | 5.7 | 4.89* | 13.4 | 0.0697 | 0.0199 | 0.9 | 9956* | 1048 | 3800*
COC(=O)Nc1sc(C)nc1-c1ccccc1 | 18.1 | -0.575 | · | · | · | · | · | · | ·
Cc1c(C(=O)NC2CCCc3ccccc32)oc2ccc(S(=O)(=O)N3CCOCC3)cc12 (stereo unspecified) | 12.7 | 5.98* | -15.1 | 0.677 | 0.0119 | · | 7816* | 1568 | 4040*
Cc1cc2n(n1)C(c1ccccc1)Nc1ccccc1-2 (stereo unspecified) | 25.0 | 13.9* | · | 0.171 | 0.471 | 1.3 | 14996* | 1724 | 3876*
Brc1ccc(C2Nc3cccc4cccc(c34)N2)o1 | -12.7 | -0.949 | · | -0.00991 | -0.953 | 9.1 | · | · | ·
COc1cc(C)ccc1S(=O)(=O)N1CCN(C23CC4CC(CC(C4)C2)C3)CC1 | · | · | 0.8 | · | · | · | · | · | ·
COc1ccc(CCNC(=O)c2cnc3n(c2=O)CCS3)cc1OC | 14.9 | 4.73* | -30.9 | -1.06 | -0.155 | 0.6 | 9460* | 1716 | 3844*
c1csc(-c2nc3nc4ccccc4nc3n2Cc2ccc3c(c2)OCO3)c1 | 10.1 | 8.92* | 12.1 | 0.292 | -0.301 | 2.7 | 10488* | 1716 | 3304*
Cc1ccc(C)c(/C(O)=C2/C(=O)C(=O)N(CCN3CCOCC3)C2c2ccco2)c1 (stereo unspecified) | 12.2 | -0.615 | 21.8 | 0.0171 | -0.52 | 3.8 | · | · | ·
COc1ccc(C(=O)OCC(=O)NCc2ccco2)cc1OC | 9.1 | 1.11 | · | 0.981 | 0.293 | -6.6 | · | · | ·
COC(=O)C1C(=O)c2c([nH]c(C(=O)OCC3CCCO3)c2C)CC1C (stereo unspecified) | -19.2 | · | · | 0.00145 | -0.914 | -1.3 | · | · | ·
COc1ccc(N2CCN(c3nc(NCCc4ccc(OC)c(OC)c4)nc(OC)n3)CC2)cc1 | -4.6 | 2.84* | -31.9 | 0.269 | 0.0217 | 5.7 | 11472* | 1500 | 3388*
c1ccc(-c2c(-c3ccccc3)n(Cc3ccco3)c3ncnc(NCCCn4ccnc4)c23)cc1 | · | · | -2.5 | · | · | · | · | · | ·
CCCc1nc2scc(-c3ccccc3)c2c(=O)n1N | 4.1 | 5.96* | -21.9 | 0.445 | 0.603 | 4.0 | 8892* | 1584 | 2476
CCc1c(C(=O)Nc2ccncc2)csc1C | 4.5 | -2.54 | -56.2 | -0.614 | -0.64 | 25.7 | · | · | ·

High-throughput results from PubChem BioAssay.
